Source: PubChem
Compounds with a hit are over-represented: about 2.9% of the library has one in this group of screens.
CHO-K1 Ca ag: counter-screen for M1 agonists: effect in parental CHO-K1 cells; actives 0.48% (n = 360,000); activation, % at 3 µM; Fluo-8 calcium fluorescence; scaled to maximal ATP response, vehicle zero; AID 602248, 2012; in the data active = activation above about 15%;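 note: untransfected CHO-K1 host cells lacking M1 receptor as counterscreen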
OX1R antag-1: antagonists of human orexin 1 receptor (OX1R). inhibition, % at 6.6 µM. AID 485270, 2010. Orexin/Hypocretin receptor type 1 (Homo sapiens), O43613. OX1R-expressing cells, FRET antagonist read-out. actives 1.8% (n = 330,000); in the data active = inhibition mostly above about 38%, no sharp cut-off; inactive = mostly below about 40%;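 note: 0% = agonist challenge alone and 100% = reference antagonist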
Target sequence (O43613 whole entry, looked up): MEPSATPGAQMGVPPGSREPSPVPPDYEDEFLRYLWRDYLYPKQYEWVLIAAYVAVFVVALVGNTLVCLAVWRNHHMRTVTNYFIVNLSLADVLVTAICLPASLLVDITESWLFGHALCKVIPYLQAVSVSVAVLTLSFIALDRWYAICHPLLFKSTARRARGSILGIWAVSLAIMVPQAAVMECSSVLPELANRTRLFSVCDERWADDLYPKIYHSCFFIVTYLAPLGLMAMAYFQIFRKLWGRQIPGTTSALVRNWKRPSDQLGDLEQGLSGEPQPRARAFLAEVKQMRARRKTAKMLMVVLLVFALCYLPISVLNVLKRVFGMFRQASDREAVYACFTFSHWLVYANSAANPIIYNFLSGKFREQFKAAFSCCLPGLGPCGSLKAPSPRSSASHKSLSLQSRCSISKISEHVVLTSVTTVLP
CHO parental Ca: ATP-evoked calcium signal inhibitors, parental CHO, primary screen, counter-screen for OX1R antagonist project, cell-based, fluorescence, Fluo-8 calcium dye; parental CHO-K1, ATP-induced calcium, Fluo-8 fluorescence; inhibition, % at 5.6 µM; actives 0.63% (n = 330,000); AID 463079, 2010;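 active = inhibition above that plate's mean sample inhibition plus 3 SD, cut at about 26% in these data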;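 note: 0% = ATP-challenged DMSO wells and 100% = DMSO wells without ATP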
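Test system: parental CHO cells; detection: calcium-sensitive Fluo-8 fluorescence; evaluation: percent inhibition of calcium signal; also added: ATP as calcium-mobilizing challenge; repeats: one well per compound; control set: ATP-challenged DMSO wells low, unchallenged DMSO wells high; compound: single nominal dose of 5.6 µM per compound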
OX1R antag-2: OX1R (HCRTR1) antagonists, primary screen, fluorescence, CHO/OX1R cells, Fluo-8 calcium, orexin A; Orexin/Hypocretin receptor type 1 (Homo sapiens), O43613; Fluo-8 calcium fluorescence; inhibition, % at 5 µM; actives 0.43% (n = 330,000); AID 434989, 2010;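 active = inhibition above its plate's threshold, mean inhibition of all tested compounds on the plate plus 3 SD, cut at about 37% in these data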;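 note: 0% = orexin A challenge wells and 100% = SB-334867-A antagonist wells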
CHO-K1 Ca antag: nonselective inhibitor or artifact in parental CHO-K1 cells. ATP-induced calcium, Fluo-8 fluorescence. inhibition, % at 3 µM. actives 0.6% (n = 360,000);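 active = inhibition above a per-plate cutoff, the plate's mean sample inhibition plus 3 SD, cut at about 24% in these data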;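 note: 0% = DMSO plus EC80 ATP and 100% = DMSO alone without ATP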
M1 PAM parental: nonselective calcium activators in parental CHO-K1 cells, primary screen, counter-screen for M1 PAM project, cell-based, Fluo-8 calcium fluorescence, full deck, 1536-well; ATP EC20; 0% at ATP EC20, 100% at ATP max; activation, % at 3 µM; actives 0.02% (n = 360,000); AID 602247, 2012;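 active = activation above the run cutoff, the mean activation of all test compounds plus 3 SD, cut at about 40% in these data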;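 note: peak over basal fluorescence ratio in a 140 s read after ATP addition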
Active calls of the source: *.

How did O=S(=O)(c1c(Cl)cc(Br)cc1Cl)N1CCN(C(=S)NC2CC2)CC1 do in these assays?
CHO-K1 Ca ag: 0.3; OX1R antag-1: 5.0; CHO parental Ca: 6.7; OX1R antag-2: -8.0; CHO-K1 Ca antag: 21.0; M1 PAM parental: -19.1

Results for CN1C2=C(C(=O)CC(C)(C)C2)C(c2cccs2)C2=C1CC(C)(C)CC2=O ?
CHO-K1 Ca ag: -1.1; OX1R antag-1: 12.4; CHO parental Ca: -5.4; OX1R antag-2: -13.7; CHO-K1 Ca antag: -0.5; M1 PAM parental: -13.1

Results for Cc1ccnn1CC(=O)N/N=C/c1ccc([N+](=O)[O-])s1 ?
CHO-K1 Ca ag: 1.6; OX1R antag-1: 51.2*; CHO parental Ca: -13.4; OX1R antag-2: -18.1; CHO-K1 Ca antag: -11.8; M1 PAM parental: 25.3

Results for CCOc1cc(N2CCOCC2)c(OCC)cc1NC(=O)COC(=O)c1cc(C)oc1C ?
CHO-K1 Ca ag: 0.0; OX1R antag-1: 8.4; CHO parental Ca: -16.7; OX1R antag-2: -20.9; CHO-K1 Ca antag: 24.6*; M1 PAM parental: -6.1

How did OC12CCCCC1C(c1ccc3c(c1)OCO3)N(Cc1ccc(F)cc1)CC2 (stereo not drawn) do in these assays?
CHO-K1 Ca ag: 26.5*; OX1R antag-1: 16.3; CHO parental Ca: -14.5; OX1R antag-2: -14.9; CHO-K1 Ca antag: 6.9; M1 PAM parental: 10.5

Results for CCn1nc(C)c(CNC(=O)CCc2nnc(-c3ccc(C(C)=O)s3)o2)c1C ?
CHO-K1 Ca ag: 1.0; OX1R antag-1: 63.3*; CHO parental Ca: -10.5; OX1R antag-2: -16.8; CHO-K1 Ca antag: -18.5; M1 PAM parental: 26.4

Results for O=C(COc1ccccc1Cl)Nc1ccc2c(c1)C(=O)NC2=O ?
CHO-K1 Ca ag: 0.7; OX1R antag-1: 28.8; CHO parental Ca: -11.3; OX1R antag-2: -11.6; CHO-K1 Ca antag: 7.1; M1 PAM parental: -21.3

How did Cc1cc(C)c[n+](C2=C([O-])c3ccccc3C(=O)/C2=N\S(=O)(=O)c2cccs2)c1 do in these assays?
CHO-K1 Ca ag: -0.2; OX1R antag-1: 47.8; CHO parental Ca: 3.1; OX1R antag-2: -5.4; CHO-K1 Ca antag: 1.7; M1 PAM parental: 18.1

Results for COc1cc(OC)cc(-c2c(-c3cccs3)c3cc(-c4ccc(CN5CCOCC5)cc4)ccc3n2C)c1 ?
CHO-K1 Ca ag: 0.1; OX1R antag-1: -3.9; CHO parental Ca: -15.2; OX1R antag-2: -63.1; CHO-K1 Ca antag: -4.1; M1 PAM parental: 2.3

Results for COC(=O)COc1c(/C=C\c2nc(O)c([N+](=O)[O-])c(=O)[nH]2)cccc1OC ?
CHO-K1 Ca ag: 0.3; OX1R antag-1: 34.3; CHO parental Ca: 2.3; OX1R antag-2: -11.5; CHO-K1 Ca antag: 1.1; M1 PAM parental: 12.8

Results for O=C(OCc1cn([C@@H]2CN(Cc3cccs3)[C@@H](c3ccccc3)C[C@H]2O)nn1)c1ccccc1 ?
CHO-K1 Ca ag: 1.6; CHO-K1 Ca antag: -1.5; M1 PAM parental: -5.0

How did CC1CC(=O)NN=C1c1ccc(NCCO)c([N+](=O)[O-])c1 (stereo not drawn) do in these assays?
CHO-K1 Ca ag: -0.5; OX1R antag-1: 59.4*; CHO parental Ca: -11.4; OX1R antag-2: 4.3; CHO-K1 Ca antag: -13.1; M1 PAM parental: -2.1

Results for COc1ccc(-c2cc(C(=O)OC3CCOC3=O)c3ccccc3n2)cc1 (stereo not drawn) ?
CHO-K1 Ca ag: 0.6; OX1R antag-1: 53.0*; CHO parental Ca: -11.9; OX1R antag-2: 9.1; CHO-K1 Ca antag: 9.1; M1 PAM parental: 0.6

How did CCOc1ccc(N(CCCCO)C(=S)NC(=O)c2ccc(C)c(Br)c2)cc1 do in these assays?
CHO-K1 Ca ag: 0.1; OX1R antag-1: 14.4; CHO parental Ca: -18.8; OX1R antag-2: -35.4; CHO-K1 Ca antag: -9.5; M1 PAM parental: 6.6

Results for N#C/C(=N\Nc1ccc(Cl)c(Cl)c1)C(=O)C1CC1 ?
CHO-K1 Ca ag: 13.3; OX1R antag-1: 49.5*; CHO parental Ca: 25.3; OX1R antag-2: 17.0; CHO-K1 Ca antag: 14.3; M1 PAM parental: -24.1

Results for O=C(O)c1cn[nH]c1-c1cccc([N+](=O)[O-])c1 ?
CHO-K1 Ca ag: 7.6; OX1R antag-1: 12.9; CHO parental Ca: -4.7; OX1R antag-2: -1.4; CHO-K1 Ca antag: 6.7; M1 PAM parental: -2.3

How did COc1ccc(Cl)cc1NS(=O)(=O)c1cccc(C(=O)NCC(c2ccco2)N(C)C)c1 (stereo not drawn) do in these assays?
CHO-K1 Ca ag: 2.1; OX1R antag-1: 12.7; CHO parental Ca: -17.2; OX1R antag-2: -35.3; CHO-K1 Ca antag: 9.2; M1 PAM parental: -15.1

Results for CC(=O)c1cccc(NC(=O)c2ccc(-c3ccccc3[N+](=O)[O-])o2)c1 ?
CHO-K1 Ca ag: 12.8; OX1R antag-1: 68.8*; CHO parental Ca: -26.0; OX1R antag-2: -6.9; CHO-K1 Ca antag: 0.1; M1 PAM parental: 3.2

What do the screens show for `CCOc1ccc(N)c(SSc2cc(OCC)ccc2N)c1`?
CHO-K1 Ca ag: -0.6; OX1R antag-1: 5.5; CHO parental Ca: 46.6*; OX1R antag-2: 24.1; CHO-K1 Ca antag: -5.9; M1 PAM parental: 1.5

How did Cc1cc([N+](=O)[O-])ccc1NCc1ccco1 do in these assays?
CHO-K1 Ca ag: 0.1; OX1R antag-1: 10.3; CHO parental Ca: -2.6; OX1R antag-2: -4.3; CHO-K1 Ca antag: -11.8; M1 PAM parental: 18.1

How did C[C@]12CCC(=O)C=C1[C@H](O)C[C@@H]1[C@@H]2[C@@H](O)C[C@@]2(C)[C@H]1CC[C@]2(O)C(=O)CO do in these assays?
CHO-K1 Ca ag: 2.2; OX1R antag-1: 19.4; CHO parental Ca: -17.6; OX1R antag-2: 5.7; CHO-K1 Ca antag: 33.2*; M1 PAM parental: -8.4

How did O=C(NCCc1ccccc1)C(NS(=O)(=O)c1cccc2nsnc12)c1ccccc1 (stereo not drawn) do in these assays?
CHO-K1 Ca ag: -0.1; OX1R antag-1: 73.5*; CHO parental Ca: -17.9; OX1R antag-2: -14.7; CHO-K1 Ca antag: -16.9; M1 PAM parental: 14.6

How did O=C(NCC1COc2ccccc2O1)c1ccc(Cl)c(S(=O)(=O)N2CCOCC2)c1 (stereo not drawn) do in these assays?
CHO-K1 Ca ag: 9.7; OX1R antag-1: 14.2; CHO parental Ca: -26.9; OX1R antag-2: 12.7; CHO-K1 Ca antag: -16.6; M1 PAM parental: 9.6

How did CCOC(=O)[C@@H]1[C@H]2COc3ccccc3[C@H]2N2C(=O)N(c3ccc(C(F)(F)F)cc3)C(=O)[C@]12C do in these assays?
CHO-K1 Ca ag: 5.0; OX1R antag-1: 6.5; CHO parental Ca: 46.0*; OX1R antag-2: -16.0; CHO-K1 Ca antag: -5.2; M1 PAM parental: 4.4

What do the screens show for `Cc1ccc(C(=O)O)cc1N1C(=O)c2cccc3c([N+](=O)[O-])ccc(c23)C1=O`?
CHO-K1 Ca ag: 1.0; OX1R antag-1: 29.5; CHO parental Ca: 0.1; OX1R antag-2: -0.5; CHO-K1 Ca antag: 9.0; M1 PAM parental: -3.9

What do the screens show for `O=C(O)c1ccccc1Nc1ccc([N+](=O)[O-])c2nonc12`?
CHO-K1 Ca ag: -0.2; OX1R antag-1: 34.2*; CHO parental Ca: 13.9; OX1R antag-2: 9.9; CHO-K1 Ca antag: 3.5; M1 PAM parental: -0.5
